≈ marks a conversion by molar mass, not a printed value.

This note sets out measurements from ChEMBL document CHEMBL1933008, “Novel 2-(2-(4-aryloxybenzylidene) hydrazinyl)benzothiazole derivatives as anti-tubercular agents” (2012).

For the first assay, the system named is Mycobacterium tuberculosis. Nature of the assay: Antitubercular activity against Mycobacterium tuberculosis H37Rv after 7 days by Resazurin microtiter assay. Particulars: 168 h. It is filed as functional. A digest of the protocol:
(§1)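 M. tuberculosis H37Rv suspension seeded at 10^5 cells per well in Middlebrook 7H9 broth. Compounds serially diluted directly on the plate; control got equivalent DMSO. Incubated 37 °C for 7 days, then 0.02% fresh resazurin added and incubated a further 48 h. MIC read visually as the lowest concentration giving complete inhibition (no blue-to-pink change).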
(Alamar Blue is a resazurin reagent that responds to reducing activity.)
In general, MIC refers to the least concentration at which growth counts as inhibited. A low value points to greater potency. `Cc1ccc2nc(NN)sc2c1` displayed an MIC of 222 µg/mL (≈ 1240 µM).
Same read-out and setting: the value for `NNc1nc2ccc(Cl)cc2s1` was 233 µg/mL (≈ 1170 µM).
On to `NNc1nc2ccccc2s1`, for which the MIC stood at 288 µg/mL (≈ 1740 µM).
`O=Cc1ccc(Oc2ccccc2)cc1` displayed an MIC of 133 µg/mL (≈ 670 µM). This MIC lies about 2.2-fold lower than the previous one.
For `O=Cc1ccc(Oc2ccccc2Cl)cc1`, the MIC came out at 123 µg/mL (≈ 531 µM).
Same read-out and setting: the value for `O=Cc1ccc(Oc2ccc(Cl)cc2)cc1` was 117 µg/mL (≈ 504 µM); that for `C(=N/Nc1nc2ccccc2s1)/c1ccc(Oc2ccccc2)cc1` was 12.7 µg/mL (≈ 36.7 µM); that for `Clc1ccccc1Oc1ccc(/C=N\Nc2nc3ccccc3s2)cc1` was 6 µg/mL (≈ 15.8 µM).
Consider `Clc1ccc(Oc2ccc(/C=N\Nc3nc4ccccc4s3)cc2)cc1`, for which it took 2.94 µg/mL (≈ 7.74 µM) to inhibit growth (MIC).
The compound `Clc1ccc(Oc2ccc(/C=N\Nc3nc4ccccc4s3)cc2)c(Cl)c1` registered an MIC of 2.63 µg/mL (≈ 6.35 µM).
Compound `Cc1cc(Oc2ccc(/C=N\Nc3nc4ccccc4s3)cc2)ccc1Cl` returned an MIC of 6.63 µg/mL (≈ 16.8 µM).
As for `Clc1ccc2nc(N/N=C\c3ccc(Oc4ccccc4)cc3)sc2c1`, inhibition of growth (MIC) required 5.5 µg/mL (≈ 14.5 µM).
Turning to `Clc1ccc2nc(N/N=C\c3ccc(Oc4ccccc4Cl)cc3)sc2c1`, the lowest concentration to inhibit growth (MIC) was 2 µg/mL (≈ 4.83 µM).
In the case of `Clc1ccc(Oc2ccc(/C=N\Nc3nc4ccc(Cl)cc4s3)cc2)cc1`, it took 2.25 µg/mL (≈ 5.43 µM) to inhibit growth (MIC). This MIC and that of the compound before are within 1.5-fold of each other.
`Clc1ccc(Oc2ccc(/C=N/Nc3nc4ccc(Cl)cc4s3)cc2)c(Cl)c1`: the MIC was 1.5 µg/mL (≈ 3.34 µM).
In turn, `Cc1cc(Oc2ccc(/C=N\Nc3nc4ccc(Cl)cc4s3)cc2)ccc1Cl` yielded an MIC of 4.5 µg/mL (≈ 10.5 µM).
As to `Cc1ccc2nc(N/N=C\c3ccc(Oc4ccccc4)cc3)sc2c1`, the MIC came out at 9.13 µg/mL (≈ 25.4 µM).
In turn, `Cc1ccc2nc(N/N=C\c3ccc(Oc4ccccc4Cl)cc3)sc2c1` had an MIC of 4.75 µg/mL (≈ 12.1 µM).
`Cc1ccc2nc(N/N=C\c3ccc(Oc4ccc(Cl)cc4)cc3)sc2c1` yielded an MIC of 15 µg/mL (≈ 38.1 µM).
The same measure, in the same setting: the value for `Cc1ccc2nc(N/N=C\c3ccc(Oc4ccc(Cl)cc4Cl)cc3)sc2c1` was 12.6 µg/mL (≈ 29.3 µM).
Still for that read-out and setting: the value for `Cc1ccc2nc(N/N=C\c3ccc(Oc4ccc(Cl)c(C)c4)cc3)sc2c1` was 15 µg/mL (≈ 36.8 µM); that for `COc1ccc2nc(N/N=C\c3ccc(Oc4ccccc4)cc3)sc2c1` was 16.5 µg/mL (≈ 43.9 µM).
`COc1ccc2nc(N/N=C\c3ccc(Oc4ccccc4Cl)cc3)sc2c1` yielded a minimum inhibitory concentration (MIC) of 19.5 µg/mL (≈ 47.6 µM).
For the compound `COc1ccc2nc(N/N=C\c3ccc(Oc4ccc(Cl)cc4)cc3)sc2c1`, the minimal inhibitory concentration (MIC) was 8 µg/mL (≈ 19.5 µM).
`COc1ccc2nc(N/N=C\c3ccc(Oc4ccc(Cl)cc4Cl)cc3)sc2c1` showed an MIC of 27.5 µg/mL (≈ 61.9 µM).
Same read-out and setting: the value for `COc1ccc2nc(N/N=C\c3ccc(Oc4ccc(Cl)c(C)c4)cc3)sc2c1` was 27 µg/mL (≈ 63.7 µM); that for `O=[N+]([O-])c1ccc2nc(N/N=C\c3ccc(Oc4ccccc4)cc3)sc2c1` was 29 µg/mL (≈ 74.3 µM).
The compound `O=[N+]([O-])c1ccc2nc(N/N=C\c3ccc(Oc4ccccc4Cl)cc3)sc2c1` gave an MIC of 29.5 µg/mL (≈ 69.4 µM).
With `O=[N+]([O-])c1ccc2nc(N/N=C\c3ccc(Oc4ccc(Cl)cc4)cc3)sc2c1`, the MIC worked out at 26.5 µg/mL (≈ 62.4 µM).
In the case of `O=[N+]([O-])c1ccc2nc(N/N=C\c3ccc(Oc4ccc(Cl)cc4Cl)cc3)sc2c1`, inhibition of growth (MIC) required 23.5 µg/mL (≈ 51.2 µM).
On to `Cc1cc(Oc2ccc(/C=N\Nc3nc4ccc([N+](=O)[O-])cc4s3)cc2)ccc1Cl`, for which the MIC stood at 21.5 µg/mL (≈ 49 µM). The MIC values of the last two compounds are within 1.5-fold of each other.
Take `NNC(=O)c1ccncc1` [ISONIAZID]: the MIC was found to be 0.4 µg/mL (≈ 2.92 µM).

The test system of another assay is Mycobacterium tuberculosis. Nature of the assay: Antitubercular activity against Mycobacterium tuberculosis. The format is functional.
Conditions: not given
The method in brief:
as §1
`Oc1cc(Cl)ccc1Oc1ccc(Cl)cc1Cl` [TRICLOSAN] came in with an MIC of 5 µg/mL (≈ 17.3 µM).
